This is an account of results in ChEMBL document CHEMBL4673248, “Discovery and Characterization of BAY 1214784, an Orally Available Spiroindoline Derivative Acting as a Potent and Selective Antagonist of the Human Gonadotropin-Releasing Hormone Receptor as Proven in a First-In-Human Study in Postmenopausal Women” (J Med Chem, 2020).

In series [1] the target is T1, Gonadotropin-releasing hormone receptor (Homo sapiens, UniProt P30968).
T1 sequence (P30968 whole entry): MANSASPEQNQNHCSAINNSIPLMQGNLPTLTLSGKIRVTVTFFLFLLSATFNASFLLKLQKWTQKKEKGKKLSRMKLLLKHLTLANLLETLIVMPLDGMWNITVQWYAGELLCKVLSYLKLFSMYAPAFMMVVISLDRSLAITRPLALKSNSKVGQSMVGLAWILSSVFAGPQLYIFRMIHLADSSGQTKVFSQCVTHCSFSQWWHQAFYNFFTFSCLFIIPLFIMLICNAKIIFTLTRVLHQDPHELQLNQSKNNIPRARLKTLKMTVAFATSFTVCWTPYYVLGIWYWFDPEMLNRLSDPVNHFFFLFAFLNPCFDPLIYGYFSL
The experiment in a line: Antagonist activity at human GnRH receptor expressed in CHO-K1 cells assessed as inhibition of buserelin-induced response preincubated for 20 mins followed by buserelin addition and measured after 60 mins by TR-FRET assay. It is filed as cell-based. For orientation: TR-FRET usually uses a lanthanide donor and a delayed reading to cut background.

Series [2] has as its target T1, Gonadotropin-releasing hormone receptor. The experiment in a line: Antagonist activity at human GnRH receptor expressed in CHO-K1 cells assessed as inhibition of LHRH-induced response preincubated for 20 mins followed by LHRH addition and measured after 60 mins by TR-FRET assay. It is filed as cell-based.
Series [3] has as its target T2, Gonadotropin-releasing hormone receptor (Rattus norvegicus, UniProt P30969).
T2 sequence (P30969 whole entry): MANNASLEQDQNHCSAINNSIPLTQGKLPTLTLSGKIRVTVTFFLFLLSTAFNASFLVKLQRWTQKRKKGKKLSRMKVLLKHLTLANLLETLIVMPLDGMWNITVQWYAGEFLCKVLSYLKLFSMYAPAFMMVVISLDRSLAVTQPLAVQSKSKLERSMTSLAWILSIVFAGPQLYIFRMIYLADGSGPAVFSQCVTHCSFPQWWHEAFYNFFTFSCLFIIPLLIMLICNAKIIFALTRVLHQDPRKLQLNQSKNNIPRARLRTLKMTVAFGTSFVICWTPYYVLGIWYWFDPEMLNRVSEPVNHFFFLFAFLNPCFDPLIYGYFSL
The experiment in a line: Antagonist activity at rat GnRH receptor expressed in CHO-K1 cells assessed as inhibition of buserelin-induced response preincubated for 20 mins followed by buserelin addition and measured after 60 mins by TR-FRET assay. It is filed as cell-based. Put shortly: (§1)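 Frozen rat-receptor cells: thawed, seeded overnight in serum-containing Ham's F12, Accutase-harvested, resuspended in serum-free medium with IP1-d2, 1 h at 37 °C. 1.0 × 10^4 cells/well, 20 min compound preincubation at rt, then 1× EC80 LHRH or buserelin in HEPES stimulation buffer pH 7.4 for 60 min at 37 °C. Tb-anti-IP1 lysis (1:38), HTRF read 60 min later.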

In series [4] the target is T2, Gonadotropin-releasing hormone receptor. Nature of the series: Antagonist activity at rat GnRH receptor expressed in CHO-K1 cells assessed as inhibition of LHRH-induced response preincubated for 20 mins followed by LHRH addition and measured after 60 mins by TR-FRET assay. It is filed as cell-based. Put shortly:
as §1

Series [5] is described as follows: Lipophilicity, log D of the compound in pH 7.5 MeCN/H2O solution by reversed-phase HPLC analysis. It is filed as physicochemical. In outline:
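Indirect reversed-phase HPLC at pH 7.5, calibrated with n-alkan-2-ones C3–C16. Compounds applied as 0.67 mM DMSO stocks in MeCN/H2O (1:1).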

The IC50 is the point on the concentration scale where inhibition reaches its midpoint. For orientation: chromatographic logD means a lipophilicity value derived from retention on a column. A high value points to a more lipophilic compound.

Regarding `CC(=O)N1CCC2(CC1)CN(S(=O)(=O)c1ccc(F)cc1)c1ccc(C(=O)NCc3ccccc3Cl)cc12`, the concentration for half-maximal inhibition (IC50) in series [1] worked out at 1770 nM; in series [2], 420 nM.

With `O=C(Nc1ccc2c(c1)C1(CCSCC1)C(C1CC1)N2S(=O)(=O)c1ccc(F)cc1)c1cccnc1` (racemic), the figures for the IC50 in series [1] and in series [2] were 132 nM and 48 nM, respectively.

For the compound `O=C(NCc1ccc(C(F)(F)F)cn1)c1ccc2c(c1)C1(CCS(=O)(=O)CC1)C(C1CC1)N2S(=O)(=O)c1ccc(F)cc1` (racemic), the concentration for half-maximal inhibition (IC50) in series [1] worked out at 415 nM; in series [2], 159 nM.

On to `CC(=O)N1CCC2(CC1)c1cc(C(=O)NCc3ccc(F)cc3Cl)ccc1N(S(=O)(=O)c1ccc(F)cc1)C2C1CC1` (racemic), for which the IC50 in series [1] stood at 77 nM; in series [2], 38 nM.

For `O=C(NCc1ncccc1Cl)c1ccc2c(c1)C1(CCS(=O)(=O)CC1)C(C1CC1)N2S(=O)(=O)c1ccc(F)cc1` (racemic), the IC50 was 222 nM in series [1] and 90 nM in series [2].

As for `CC1N(S(=O)(=O)c2ccccc2)c2ccc(C(=O)NCc3ccccc3Cl)cc2C1(C)C` (racemic), the IC50 in series [3] came to 4840 nM; in series [1] it was 1410 nM; in series [2], 3060 nM.

For `COc1ccc(S(=O)(=O)N2c3ccc(C(=O)NCc4ccccc4Cl)cc3C(C)(C)C2C)cc1` (stereo in doubt; form 2), the IC50 in series [4], in series [3], in series [1] and in series [2] was ≥ 20000 nM in each case.

Take `CC(=O)N1CCC2(CC1)c1cc(C(=O)NCc3ccccc3)ccc1N(S(=O)(=O)c1ccc(F)cc1)C2C1CC1` (racemic): the IC50 in series [1] is 553 nM; in series [2], 208 nM.

On to `C=CCC1N(S(=O)(=O)c2ccc(F)cc2)c2ccc(C(=O)NCc3ccccc3Cl)cc2C12CCN(C(C)=O)CC2` (racemic), for which the half-maximal inhibitory concentration (IC50) came to 22 nM in series [1] and 10 nM in series [2].

As for `CC(=O)N1CCC2(CC1)c1cc(C(=O)NCc3ccccc3Cl)ccc1N(S(=O)(=O)c1ccccc1)C2C` (racemic), the figures for the IC50 in series [1] and in series [2] were 131 nM and 53 nM, respectively.

In the case of `CC(=O)N1CCC2(CC1)c1cc(C(=O)NCc3ccccc3Cl)ccc1N(S(=O)(=O)c1ccc(F)cc1)C2CCO` (racemic), the 50% inhibitory concentration (IC50) in series [1] was 1150 nM; in series [2], 584 nM.

Take `CC(=O)N1CCC2(CC1)c1cc(C(=O)NCc3ccccc3Cl)ccc1N(S(=O)(=O)c1ccc(F)cc1)C2C` (stereo in doubt; form 2): the IC50 in series [2] turned out to be 21 nM.

`CC(=O)N1CCC2(CC1)c1cc(C(=O)NCc3ccccc3Cl)ccc1N(S(=O)(=O)c1ccc(F)cc1)C2C` (racemic): the chromatographic logD in series [5] was 3.25. For the same compound, the results for the IC50 in series [1] and in series [2] were 90 nM and 87 nM, respectively.

For the compound `CC(=O)N1CCC2(CC1)c1cc(NC(=O)c3cccnc3)ccc1N(S(=O)(=O)c1ccc(F)cc1)C2C1CC1` (racemic), the IC50 in series [1] came out at 68 nM; in series [2], 34 nM.

Regarding `O=C(NCc1ncc(F)cc1Cl)c1ccc2c(c1)C1(CCS(=O)(=O)CC1)C(C1CC1)N2S(=O)(=O)c1ccc(F)cc1` (racemic), the 50% inhibitory concentration (IC50) in series [1] was 144 nM; in series [2] it was 65 nM.

Take `O=C(NCc1ncc(C(F)(F)F)cc1Cl)c1ccc2c(c1)C1(CCS(=O)(=O)CC1)C(C1CC1)N2S(=O)(=O)c1ccc(F)cc1` (racemic): the IC50 in series [1] amounted to 44 nM; in series [2] it was 20 nM.

With `CC(=O)N1CCC2(CC1)c1cc(C(=O)NCc3ccccc3Cl)ccc1N(S(C)(=O)=O)C2C` (racemic), the half-inhibitory concentration (IC50) in series [1] was determined as 18100 nM; in series [2], 10100 nM.

As to `N=S1(=O)CCC2(CC1)c1cc(NC(=O)c3cccnc3)ccc1N(S(=O)(=O)c1ccc(F)cc1)C2C1CC1` (stereo in doubt; form 1), the IC50 in series [1] stood at 58.5 nM; in series [2], 32 nM.

Consider `COc1ccc(S(=O)(=O)N2c3ccc(C(=O)NCc4ccccc4Cl)cc3C3(CCN(C(C)=O)CC3)C2C)cc1` (stereo in doubt; form 1), for which the IC50 in series [4], in series [1] and in series [2] was ≥ 20000 nM each time.

Regarding `CC(=O)N1CCC2(CC1)c1cc(C(=O)NCc3ccccc3Cl)ccc1N(S(=O)(=O)c1cccnc1)C2C` (racemic), the IC50 in series [1] came to 269 nM; in series [2] it was 139 nM.

As to `CC(=O)N1CCC2(CC1)c1cc(C(=O)NCc3ccccc3Cl)ccc1N(S(=O)(=O)c1ccc(F)cc1)C2C1CC1` (racemic), the half-inhibitory concentration (IC50) was 47 nM in series [1] and 24 nM in series [2].

Regarding `CC(=O)N1CCC2(CC1)c1cc(C(=O)NCc3ccccc3Cl)ccc1N(S(=O)(=O)c1ccc(C(F)(F)F)cc1)C2C` (racemic), the values for the IC50 in series [1] and in series [2] were 13800 nM and > 20000 nM, respectively.

As to `CC(=O)N1CCC2(CC1)c1cc(C(=O)NC3(c4ccccc4Cl)CC3)ccc1N(S(=O)(=O)c1ccc(F)cc1)C2C1CC1` (racemic), the half-maximal inhibitory concentration (IC50) was found to be 1050 nM in series [1] and 162 nM in series [2].

Take `COc1ccc(S(=O)(=O)N2c3ccc(C(=O)NCc4ccccc4Cl)cc3C(C)(C)C2C)cc1` (stereo in doubt; form 1): the IC50 in series [4] came out at 726 nM; in series [3], 1110 nM; in series [1] it was 1530 nM; in series [2], 568 nM.

On to `O=C(NCc1ccccn1)c1ccc2c(c1)C1(CCS(=O)(=O)CC1)C(C1CC1)N2S(=O)(=O)c1ccc(F)cc1` (racemic), for which the IC50 in series [1] was 921 nM; in series [2] it was 245 nM.

On to `CC(=O)N1CCC2(CC1)c1cc(C(=O)NCc3ccccc3Cl)ccc1N(Cc1ccc(F)cc1)C2C` (racemic), for which the IC50 came to 18200 nM in series [1] and 12800 nM in series [2].

Consider `O=C(NCc1ncc(C(F)(F)F)cc1F)c1ccc2c(c1)C1(CCS(=O)(=O)CC1)C(C1CC1)N2S(=O)(=O)c1ccc(F)cc1` (racemic), for which the IC50 in series [1] is 246 nM; in series [2] it was 84 nM.

Take `CC(=O)N1CCC2(CC1)c1cc(NC(=O)c3cccc(F)c3)ccc1N(S(=O)(=O)c1ccc(F)cc1)C2C1CC1` (racemic): the 50% inhibitory concentration (IC50) in series [1] worked out at 18 nM; in series [2] it was 10 nM.

As for `O=C(Nc1ccc2c(c1)C1(CC[S+]([O-])CC1)C(C1CC1)N2S(=O)(=O)c1ccc(F)cc1)c1cccnc1` (stereo not given), the IC50 was found to be 36 nM in series [1] and 18 nM in series [2].

Turning to `CC(=O)N1CCC2(CC1)c1cc(C(=O)NC3(c4ccc(Cl)cc4)CC3)ccc1N(S(=O)(=O)c1ccc(F)cc1)C2C1CC1` (racemic), the results for the IC50 in series [1] and in series [2] were 92 nM and 56 nM, respectively.

On to `CC(=O)N1CCC2(CC1)c1cc(C(=O)NCc3ccccc3Cl)ccc1N(C(=O)c1ccc(F)cc1)C2C` (racemic), for which the values for the IC50 in series [1] and in series [2] were > 20000 nM and 18000 nM, respectively.

Take `O=C(Nc1ccc2c(c1)C1(CCC(O)(C(F)(F)F)CC1)C(C1CC1)N2S(=O)(=O)c1ccc(F)cc1)c1cccnc1` (stereo not given): the IC50 worked out at 228 nM in series [1] and 78 nM in series [2].

On to `O=C(NCc1ncc(C(F)(F)F)cc1Cl)c1ccc2c(c1)C1(CCS(=O)(=O)CC1)C(C1CC1)N2S(=O)(=O)c1ccc(F)cc1` (stereo in doubt), for which, in series [1], the half-inhibitory concentration (IC50) stood at 2430 nM.

Turning to `CC1N(S(=O)(=O)c2ccc(F)cc2)c2ccc(NC(=O)c3cccnc3)cc2C12CCOCC2` (racemic), the half-inhibitory concentration (IC50) in series [1] came out at 140 nM; in series [2], 53 nM.

For the compound `N=S1(=O)CCC2(CC1)c1cc(NC(=O)c3cccnc3)ccc1N(S(=O)(=O)c1ccc(F)cc1)C2C1CC1` (stereo in doubt; form 2), the half-maximal inhibitory concentration (IC50) in series [1] was 26 nM; in series [2], 13 nM.

For the compound `O=C(Nc1ccc2c(c1)C1(CCC(O)CC1)C(C1CC1)N2S(=O)(=O)c1ccc(F)cc1)c1cccnc1` (stereo not given), the IC50 was 61 nM in series [1] and 26 nM in series [2].

`O=C(Nc1ccc2c(c1)C1(CCS(=O)(=O)CC1)C(C1CC1)N2S(=O)(=O)c1ccc(F)cc1)c1cccnc1` (stereo not given): the figures for the half-inhibitory concentration (IC50) in series [1] and in series [2] were 45 nM and 20 nM, respectively.

On to `CC(=O)N1CCC2(CC1)c1cc(C(=O)NCc3ccccc3Cl)ccc1N(S(=O)(=O)c1ccc(F)cc1)C2C` (stereo in doubt; form 1), for which the half-inhibitory concentration (IC50) in series [1] and in series [2] was > 20000 nM each time.

In the case of `COc1ccc(S(=O)(=O)N2c3ccc(C(=O)NCc4ccccc4Cl)cc3C(C)(C)C2C)cc1` (racemic), the IC50 stood at 1420 nM in series [4], 4870 nM in series [3], 6620 nM in series [1] and 365 nM in series [2].
